Molecules are shown by their SMILES. A value given as a limit tells only on which side of the number the result lay.

A short description of data set [1]: Selectivity index, ratio of CC50 for human MT4 cells to EC50 for HIV1 3B. It counts as toxicity, cell-based. The following applies: read-out: Ratio CC50/EC50. In short, it runs like this: (§1)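 Human lymphocyte MT-4 cultures infected with HIV-1; HIV-induced cytopathic effect read by MTT assay; EC50 is the concentration reducing cytopathic effect by 50%; average ± SD; SI is CC50/EC50.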

In data set [2] the test system is Human immunodeficiency virus 1. The data set can be described thus: Antiviral activity against HIV1 3B infected in human MT4 cells assessed as inhibition of virus-induced cytopathic effect by MTT assay. Format: functional, organism-based. To be noted: Human immunodeficiency virus 1, 3B. The method, boiled down:
as §1
(Cytopathic effects are the visible damage that an infection or toxin causes in cultured cells.)

Data set [3] deals with T1, Human immunodeficiency virus type 1 integrase (Human immunodeficiency virus 1, UniProt Q7ZJM1). As to the kind of experiment: Inhibition of HIV1 integrase activity by ELISA. The method, boiled down: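 In vitro overall integrase reaction measured by enzyme-linked immunosorbent assay; IC50 is the concentration giving 50% inhibition of overall integrase activity; average ± SD.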
T1 sequence (Q7ZJM1 whole entry): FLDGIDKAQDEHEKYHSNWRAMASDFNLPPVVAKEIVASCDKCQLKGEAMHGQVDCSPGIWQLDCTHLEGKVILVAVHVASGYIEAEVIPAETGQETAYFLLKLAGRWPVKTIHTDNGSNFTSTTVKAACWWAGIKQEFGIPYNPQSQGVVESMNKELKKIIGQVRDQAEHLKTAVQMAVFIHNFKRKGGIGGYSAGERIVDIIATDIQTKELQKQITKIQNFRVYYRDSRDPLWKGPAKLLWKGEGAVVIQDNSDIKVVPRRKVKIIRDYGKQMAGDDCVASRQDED

The nature of data set [4]: Cytotoxicity against human MT4 cells by MTT assay. Format: cell-based. The method, boiled down:
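Uninfected MT-4 cells; viability read by MTT assay; CC50 is the concentration reducing viability by 50%; average ± SD; SI is CC50/EC50.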
On the technique in general: Formazan colour is commonly taken as a measure of viable cells.

The target in data set [5] is T1, Human immunodeficiency virus type 1 integrase. The data set can be described thus: Inhibition of HIV1 integrase strand transfer activity by ELISA. In short, it runs like this:
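Strand transfer step of integration measured in vitro by enzyme-linked immunosorbent assay; IC50 is the concentration giving 50% inhibition of strand transfer; average ± SD.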
(In general: ELISA stands for enzyme-linked immunosorbent assay.)

A word on the EC50: it is the concentration giving half of the maximal effect. In the case of `COc1cccc2c1c(C(=O)/C=C(\O)C(=O)O)cn2Cc1ccc(F)cc1`, the selectivity ratio in data set [1] was found to be 70. The EC50 in data set [2] worked out at 590 nM.

A word on the IC50: it is the concentration that gives 50% inhibition. Higher therefore signals weaker potency. By CC50 is commonly meant the concentration that lowers cell viability or growth by half. With `COc1cccc2c1c(C(=O)/C=C(\O)C(=O)O)cn2Cc1c(F)cccc1F`, the half-maximal inhibitory concentration (IC50) came out at 130 nM in data set [3] and 80 nM in data set [5]. Moreover, the selectivity ratio in data set [1] was 108. Also, the EC50 in data set [2] came to 410 nM. It took 44300 nM to reach half-maximal cytotoxicity in data set [4] (CC50).

Consider `COc1cccc2c1c(C(=O)/C=C(\O)C(=O)O)cn2Cc1cccc(F)c1F`, for which the half-inhibitory concentration (IC50) in data set [3] worked out at 10 nM; in data set [5], 120 nM. Moreover, the selectivity ratio in data set [1] was over 68.7. In addition, in data set [2], the EC50 was 260 nM. Moreover, the CC50 in data set [4] is 17500 nM.

Turning to `COc1cccc2c1c(C(=O)/C=C(\O)C(=O)O)cn2Cc1ccc(F)c(F)c1`, the IC50 in data set [3] was determined as 420 nM; in data set [5], 600 nM. In addition, the selectivity ratio in data set [1] turned out to be 25. Besides, the EC50 in data set [2] was determined as 2800 nM. The compound also gave a CC50 in data set [4] of 71000 nM.

In the case of `CCOC(=O)/C(O)=C/C(=O)c1cn(Cc2cccc(F)c2)c2cccc(OC)c12`, the results for the half-maximal inhibitory concentration (IC50) in data set [3] and in data set [5] were 300 nM and 2260 nM, respectively. Further, the selectivity ratio in data set [1] stood at 28.5. In addition, the EC50 in data set [2] came out at 2210 nM. Moreover, the midpoint of cytotoxicity in data set [4], the CC50, lay at 63200 nM.

As for `CCOC(=O)/C(O)=C/C(=O)c1cn(Cc2ccc(F)c(F)c2)c2cccc(OC)c12`, the 50% inhibitory concentration (IC50) in data set [3] stood at 26500 nM; in data set [5], 1560 nM. In data set [1], the selectivity ratio was over 2. Further, the EC50 in data set [2] was determined as 80100 nM. In data set [4], this compound returned a CC50 of 125000 nM.

As to `CCOC(=O)/C(O)=C/C(=O)c1cn(Cc2cc(F)cc(F)c2)c2cccc(OC)c12`, the values for the IC50 in data set [3] and in data set [5] were 1520 nM and 2740 nM, respectively. Moreover, in data set [1], the selectivity ratio was over 5.8. Besides, the EC50 in data set [2] was determined as 5940 nM. Further, the CC50 in data set [4] worked out at 34700 nM.

In the case of `CCOC(=O)/C(O)=C/C(=O)c1cn(Cc2ccc(F)c(F)c2F)c2cccc(OC)c12`, the results for the IC50 in data set [3] and in data set [5] were 3010 nM and 1150 nM, respectively. Further, in data set [1], the selectivity ratio is over 13. In data set [2], the half-maximal effective concentration (EC50) amounted to 3150 nM. Further, the 50% cytotoxic concentration (CC50) in data set [4] is 42700 nM.

As to `CCOC(=O)/C(O)=C/C(=O)c1cn(Cc2cc(F)ccc2F)c2cccc(OC)c12`, the concentration for half-maximal inhibition (IC50) in data set [3] was determined as 1410 nM; in data set [5], 400 nM. Further, in data set [1], the selectivity ratio worked out at 13.1. Further, the EC50 in data set [2] was determined as 3150 nM. In data set [4], this compound had a CC50 of 41200 nM.

As for `CCOC(=O)/C(O)=C/C(=O)c1cn(Cc2c(F)cccc2F)c2cccc(OC)c12`, the concentration for half-maximal inhibition (IC50) is 360 nM in data set [3] and 70 nM in data set [5]. Besides, the selectivity ratio in data set [1] was over 31.1. For the same compound, the concentration giving a half-maximal response (EC50) in data set [2] was found to be 2040 nM. This compound yielded a 50% cytotoxic concentration (CC50) in data set [4] of 63400 nM.

Take `CCOC(=O)/C(O)=C/C(=O)c1cn(Cc2ccccc2F)c2cccc(OC)c12`: the IC50 in data set [3] is 380 nM; in data set [5], 720 nM. In addition, the selectivity ratio in data set [1] is 45.3. Also, in data set [2], the EC50 amounted to 1400 nM. The compound further displayed a cytotoxic concentration (CC50) in data set [4] of 63300 nM.

Take `CCOC(=O)/C(O)=C/C(=O)c1cn(Cc2ccc(F)cc2F)c2cccc(OC)c12`: the results for the concentration for half-maximal inhibition (IC50) in data set [3] and in data set [5] were 110 nM and 670 nM, respectively. Moreover, the selectivity ratio in data set [1] was 33.7. Also, in data set [2], the EC50 was determined as 1950 nM. The same compound registered a 50% cytotoxic concentration (CC50) in data set [4] of 65500 nM.

For the compound `CCOC(=O)/C(O)=C/C(=O)c1cn(Cc2cc(F)c(F)c(F)c2)c2cccc(OC)c12`, the IC50 in data set [3] amounted to 2000 nM; in data set [5], 1410 nM. Further, the selectivity ratio in data set [1] was 8.4. Besides, the 50% effective concentration (EC50) in data set [2] worked out at 3960 nM. Further, in data set [4], the 50% cytotoxic concentration (CC50) came to 33400 nM.

As to `COc1cccc2c1c(C(=O)/C=C(\O)C(=O)O)cn2Cc1ccccc1F`, the IC50 in data set [3] was found to be 70 nM; in data set [5] it was 40 nM. The selectivity ratio in data set [1] is 228. Further, the half-maximal effective concentration (EC50) in data set [2] stood at 310 nM. Moreover, in data set [4], the CC50 is 70500 nM.

Turning to `COc1cccc2c1c(C(=O)/C=C(\O)C(=O)O)cn2Cc1cc(F)c(F)c(F)c1`, the half-inhibitory concentration (IC50) was determined as 60 nM in data set [3] and 100 nM in data set [5]. Also, the selectivity ratio in data set [1] stood at 10.5. The EC50 in data set [2] was 2210 nM. This compound returned a 50% cytotoxic concentration (CC50) in data set [4] of 23300 nM.

Regarding `CCOC(=O)/C(O)=C/C(=O)c1cn(Cc2c(F)ccc(F)c2F)c2cccc(OC)c12`, the IC50 in data set [3] was 170 nM; in data set [5] it was 820 nM. In data set [1], the selectivity ratio was found to be 8.4. In addition, the half-maximal effective concentration (EC50) in data set [2] was 4840 nM. Moreover, the midpoint of cytotoxicity in data set [4], the CC50, lay at 40500 nM.

As for `COc1cccc2c1c(C(=O)/C=C(\O)C(=O)O)cn2Cc1cc(F)ccc1F`, the results for the IC50 in data set [3] and in data set [5] were 50 nM and 20 nM, respectively. Further, in data set [1], the selectivity ratio came out at 113. The concentration for a half-maximal effect (EC50) in data set [2] is 410 nM. Also, it took 46200 nM to reach half-maximal cytotoxicity in data set [4] (CC50).

Take `CCOC(=O)/C(O)=C/C(=O)c1cn(Cc2cccc(F)c2F)c2cccc(OC)c12`: the concentration for half-maximal inhibition (IC50) in data set [3] is 5 nM; in data set [5] it was 12 nM. In data set [1], the selectivity ratio is 11.1. For the same compound, the EC50 in data set [2] is 1900 nM. The compound further came in with a CC50 in data set [4] of 21100 nM.

On to `COc1cccc2c1c(C(=O)/C=C(\O)C(=O)O)cn2Cc1ccc(F)c(F)c1F`, for which the figures for the IC50 in data set [3] and in data set [5] were 140 nM and 280 nM, respectively. For the same compound, the selectivity ratio in data set [1] turned out to be 19.9. Further, the EC50 in data set [2] turned out to be 1150 nM. Also, the CC50 in data set [4] amounted to 22800 nM.

Consider `COc1cccc2c1c(C(=O)/C=C(\O)C(=O)O)cn2Cc1ccc(F)cc1F`, for which the results for the IC50 in data set [3] and in data set [5] were 10 nM and 20 nM, respectively. Besides, the selectivity ratio in data set [1] amounted to 50.7. The EC50 in data set [2] worked out at 410 nM. This compound gave a CC50 in data set [4] of 20800 nM.

For the compound `COc1cccc2c1c(C(=O)/C=C(\O)C(=O)O)cn2Cc1cc(F)cc(F)c1`, the half-inhibitory concentration (IC50) in data set [3] worked out at 440 nM; in data set [5], 240 nM. In data set [1], the selectivity ratio came out at 10.6. For the same compound, the EC50 in data set [2] is 2780 nM. Also, the half-maximal cytotoxic concentration (CC50) in data set [4] came out at 29500 nM.

Take `COc1cccc2c1c(C(=O)/C=C(\O)C(=O)O)cn2Cc1cccc(F)c1`: the IC50 in data set [3] and in data set [5] was 30 nM each time. Further, the selectivity ratio in data set [1] is 175. The EC50 in data set [2] came to 380 nM. This compound also showed a cytotoxic concentration (CC50) in data set [4] of 65800 nM.

Regarding `COc1cccc2c1c(C(=O)/C=C(\O)C(=O)O)cn2Cc1c(F)ccc(F)c1F`, the half-maximal inhibitory concentration (IC50) in data set [3] amounted to 130 nM; in data set [5], 160 nM. Moreover, in data set [1], the selectivity ratio was found to be 75.5. In addition, the EC50 in data set [2] amounted to 650 nM. This compound registered a cytotoxic concentration (CC50) in data set [4] of 49400 nM.

The values above are taken from ChEMBL document CHEMBL1139372, “Docking studies on a new human immunodeficiency virus integrase-Mg-DNA complex: phenyl ring exploration and synthesis of 1H-benzylindole derivatives through fluorine substitutions” (J Med Chem, 2009).
